Measurements taken from ChEMBL document CHEMBL1147825, “2H-benzimidazole 1,3-dioxide derivatives: a new family of water-soluble anti-trypanosomatid agents” (J Med Chem, 2006).
Activity calls are given as the source filed them. The rule behind the calls is not given here.

Experiments:
Trypanosoma cruzi [1] = assay: Antitrypanosomatid activity against Trypanosoma cruzi Tulahuen 2 epimastigote form at 25 uM; format: functional; conditions: read-out: GI
Procedure, shortened: (§1)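 Tulahuen 2 epimastigotes in BHI-tryptose plus 5% FCS at 28°C, inoculated at 1×10^6 cells/mL with compound (25 or 100 µM) from DMSO stock, final DMSO ≤0.4%. Growth over 5 days followed by A600; %GI computed from day-0 and day-5 absorbances of treated vs compound-free control cultures; mean of three experiments.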

Trypanosoma cruzi [2] = assay: Antitrypanosomatid activity against Trypanosoma cruzi Tulahuen 2 epimastigote form at 100 uM; format: functional; conditions: read-out: GI; procedure, shortened: as §1
Leishmania amazonensis = assay: Leishmanicidal activity against Leishmania amazonensis promastigote form at 100 ug/mL; format: functional
Procedure, shortened: (§2)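 Promastigotes grown at 28°C in Schneider's medium with 20% FCS, seeded at 10^7 parasites/mL; compound dissolved in minimal DMSO or Tween 80 and diluted in Schneider's medium to a final 100 µg/mL. After 72 h at 28°C, parasites examined by inverted microscopy and compared with compound-free control.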

Leishmania infantum = assay: Leishmanicidal activity against Leishmania infantum promastigote form at 100 ug/mL; format: functional; procedure, shortened: as §2
Leishmania braziliensis = assay: Leishmanicidal activity against Leishmania braziliensis promastigote form at 100 ug/mL; format: functional; procedure, shortened: as §2
J774 [3] = assay: Cytotoxicity against mouse J774 macrophage at 400 uM; format: functional
Procedure, shortened: (§3)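 J774 macrophages in RPMI 1640 with 20% heat-inactivated FCS, attached 24 h at 37°C in 5% CO2, then exposed to compound for 48 h. Washed, MTT 0.4 mg/mL 60 min at 37°C, formazan dissolved in DMSO, OD595 read. Each concentration in triplicate with six growth controls; %cytotoxicity corrected for compound-in-medium and medium-only blanks.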

J774 [4] = assay: Cytotoxicity against mouse J774 macrophage at 40 uM; format: functional; procedure, shortened: as §3
Trypanosoma cruzi [5] = assay: Antitrypanosomatid activity against Trypanosoma cruzi Tulahuen 2 epimastigote form; format: functional, organism-based
Procedure, shortened: (§4)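 Epimastigotes grown at 28°C in BHI-tryptose with 5% fetal calf serum; 5-day stationary-phase cells inoculated at 1×10^6 cells/mL with compound added from DMSO stock (final DMSO ≤0.4%; control contains 0.4% DMSO). Growth followed by A600; at day 5 absorbance related to control across increasing concentrations; IC50 taken as concentration reducing absorbance ratio to 50%.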

Trypanosoma cruzi [6] = assay: Antitrypanosomatid activity against Trypanosoma cruzi CL Brener epimastigote form; format: functional, organism-based; procedure, shortened: as §4
Trypanosoma cruzi [7] = assay: Antitrypanosomatid activity against Trypanosoma cruzi Y epimastigote form; format: functional, organism-based; procedure, shortened: as §4
Trypanosoma cruzi [8] = assay: Trypanocidal activity against Trypanosoma cruzi CL Brener trypomastigote form in mouse blood at 250 ug/mL; format: functional
Procedure, shortened: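 Trypomastigotes taken from infected mouse blood; compound in DMSO diluted with PBS to 250 µg/mL, mixed with blood containing 10^6 parasites at 90/10 ratio, incubated 24 h at 4°C. Parasites counted by the Brener method under microscope; gentian violet positive and PBS negative controls.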

Trypanosoma cruzi [9] = assay: Activity against Trypanosoma cruzi in BALB/c mouse at 30 mg/kg/day after 60 days; format: functional, organism-based
Procedure, shortened: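 Male BALB/c mice (30 days old, 25-30 g) infected i.p. with 10^3 blood trypomastigotes; oral dosing began 10 days post-infection, 30 mg/kg/day as aqueous PBS solution for 10 days; groups of eight, PBS control group of 10. Mortality recorded daily, parasitemia weekly; anti-T. cruzi antibodies measured serologically (absorbance) at 30 and 60 days post-infection, groups compared by Wilcoxon test.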

J774 [10] = assay: Cytotoxicity against mouse J774 macrophage at 4 uM; format: functional, cell-based; procedure, shortened: as §3

SMILES	inhibition of growth at 25 µM (Trypanosoma cruzi [1])	inhibition of growth at 100 µM (Trypanosoma cruzi [2])	Activity (Leishmania amazonensis)	Activity (Leishmania infantum)	Activity (Leishmania braziliensis)	Activity (Trypanosoma cruzi [8])	also measured
CCOC(=O)COn1c(C)[n+]([O-])c2ccccc21	1%	12%	–	–	–	–	–
O=[N+]([O-])c1ccc2c(c1)[n+]([O-])c1n2CCSC1	0%	–	–	–	–	–	–
Cc1n(O)c2ccc(Cl)cc2[n+]1[O-]	0%	8%	–	–	–	–	–
Cc1ccc2c(c1)=[N+]([O-])C(C)(C)[N+]=2[O-]	85%	–	70%	70%	70%	0%	Activity (J774 [3]): Toxic; Activity (J774 [4]): < 50%; IC50 (Trypanosoma cruzi [5]): 5.1 µM; IC50 (Trypanosoma cruzi [6]): 13.5 µM; IC50 (Trypanosoma cruzi [7]): 13 µM
O=[N+]([O-])c1ccc2c(c1)[n+]([O-])c1n2CCC1	0%	–	–	–	–	–	–
CCCCCCNC(=O)N/N=C/c1ccc2c(c1)=[N+]([O-])C(C)(C)[N+]=2[O-]	69%	–	–	–	–	–	–
Cc1n(O)c2ccc(/C=C/c3ccccc3)cc2[n+]1[O-]	19%	15%	–	–	–	–	–
Cc1n(O)c2ccccc2[n+]1[O-]	0%	0%	inactive	inactive	70%	0%	–
CCOC(=O)COn1c(C)[n+]([O-])c2cc(/C=C/c3ccccc3)ccc21	8%	11%	–	–	–	–	–
CC1(C)[N+]([O-])=c2ccc(C3OCCO3)cc2=[N+]1[O-]	59%	–	100%	100%	100%	28%	Activity (J774 [3]): 50%; Activity (Trypanosoma cruzi [9]): Active; IC50 (Trypanosoma cruzi [5]): 22.7 µM; IC50 (Trypanosoma cruzi [6]): 20 µM; IC50 (Trypanosoma cruzi [7]): 14 µM
COc1ccc2c(c1)[n+]([O-])c(C)n2O	0%	24%	inactive	inactive	inactive	23%	–
CC1(C)[N+]([O-])=c2ccc(Br)cc2=[N+]1[O-]	77%	–	–	–	–	–	Activity (J774 [3]): Toxic; Activity (J774 [4]): < 50%; IC50 (Trypanosoma cruzi [5]): 8.3 µM; IC50 (Trypanosoma cruzi [6]): 12 µM; IC50 (Trypanosoma cruzi [7]): 13.8 µM
O=[N+]([O-])c1ccc2c(c1)[n+]([O-])c1n2CCOC1	0%	–	–	–	–	–	–
CCOC(=O)c1[nH]c2ccc([N+](=O)[O-])cc2[n+]1[O-]	–	–	inactive	inactive	inactive	0%	–
CC1(C)[N+]([O-])=c2ccc(/C=N/O)cc2=[N+]1[O-]	72%	–	100%	100%	100%	21%	Activity (J774 [3]): Not toxic; Activity (J774 [4]): Not toxic; Activity (J774 [10]): Not toxic; Activity (Trypanosoma cruzi [9]): Active; IC50 (Trypanosoma cruzi [5]): 12.5 µM; IC50 (Trypanosoma cruzi [6]): 14.5 µM; IC50 (Trypanosoma cruzi [7]): 11.8 µM
CC1(C)[N+]([O-])=c2ccc(/C=C/c3ccccc3)cc2=[N+]1[O-]	100%	–	–	–	–	–	Activity (J774 [3]): Toxic; Activity (J774 [4]): < 50%; IC50 (Trypanosoma cruzi [5]): 3.4 µM; IC50 (Trypanosoma cruzi [6]): 6 µM; IC50 (Trypanosoma cruzi [7]): 5 µM
Cc1n(O)c2ccc(Br)cc2[n+]1[O-]	0%	18%	–	–	–	–	–
CC1CS(=O)(=O)CCN1/N=C/c1ccc([N+](=O)[O-])o1 (stereo not drawn) [NIFURTIMOX]	93%	–	–	–	–	–	–
CCCCOC(=O)c1[nH]c2ccc([N+](=O)[O-])cc2[n+]1[O-]	–	–	–	–	–	0%	–
Cc1ccc2c(c1)[n+]([O-])c(C)n2O	0%	0%	inactive	inactive	inactive	0%	–
N=C(N)c1ccc(OCCCCCOc2ccc(C(=N)N)cc2)cc1 [PENTAMIDINE]	–	–	100%	100%	100%	–	–
O=C(Cn1ccnc1[N+](=O)[O-])NCc1ccccc1 [BENZNIDAZOLE]	92%	–	–	–	–	–	IC50 (Trypanosoma cruzi [5]): 8.5 µM; IC50 (Trypanosoma cruzi [6]): 3.4 µM
CCCCCOn1c(C)[n+]([O-])c2ccccc21	0%	57%	–	–	–	–	–
CCOC(=O)c1ccc2[nH]c(C(=O)OCC)[n+]([O-])c2c1	–	–	inactive	inactive	inactive	50%	–
CN(C)c1ccc(C(=C2C=CC(=[N+](C)C)C=C2)c2ccc(N(C)C)cc2)cc1.[Cl-] [GENTIAN VIOLET]	–	–	–	–	–	100%	–
CCOC(=O)COn1c(C)[n+]([O-])c2cc(C)ccc21	25%	15%	–	–	–	–	–
O=[N+]([O-])c1ccc2c(c1)[n+]([O-])c1n2CCCC1	0%	–	–	–	–	–	–
CC1(C)[N+]([O-])=c2ccccc2=[N+]1[O-]	87%	–	100%	100%	100%	10%	Activity (J774 [3]): Toxic; Activity (J774 [4]): < 50%; IC50 (Trypanosoma cruzi [5]): 4.3 µM; IC50 (Trypanosoma cruzi [6]): 9 µM; IC50 (Trypanosoma cruzi [7]): 14 µM
COc1ccc2c(c1)=[N+]([O-])C(C)(C)[N+]=2[O-]	52%	–	70%	inactive	70%	34%	Activity (J774 [3]): Toxic; Activity (J774 [4]): < 50%; IC50 (Trypanosoma cruzi [5]): 28.5 µM; IC50 (Trypanosoma cruzi [6]): 25 µM; IC50 (Trypanosoma cruzi [7]): 17 µM
